Results from ChEMBL document CHEMBL4813946, “Discovery of novel 4-azaaryl-N-phenylpyrimidin-2-amine derivatives as potent and selective FLT3 inhibitors for acute myeloid leukaemia with FLT3 mutations” (Eur J Med Chem, 2021).
pKi: −log10 of the molar value. Calls of active or inactive are those of the source. No cut-off for these calls is given here.

Tests used:
Jurkat = experiment: Antiproliferative activity against human Jurkat cells harboring FLT3 knockout gene assessed as reduction in cell viability after 72 hrs by resazurin assay; type: functional
Procedure, shortened: (§1)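 Cells seeded and pre-incubated 24 h at 37 °C, 5% CO2, then given a five-fold dilution series of compound (from 10 mM DMSO stock) in medium, in triplicate. Resazurin added after 72 h exposure, 4 h in dark at 37 °C. Fluorescence read at 570/585 nm, normalised to DMSO vehicle. GI50 by non-linear regression; mean ± SD of at least two replicates.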

U-937 [1] = experiment: Induction of apoptosis in human U937 cells assessed as viable cells at 1 x GI50 concentration incubated for 48 hrs by annexin V-FITC staining based flow cytometry (reference value: 86.25 %); type: functional
[2] = target: Receptor-type tyrosine-protein kinase FLT3 (Homo sapiens) (UniProt P36888); experiment: Inhibition of FLT3-mediated signalling pathway in human MV4-11 cells assessed as increase in caspase 3 expression upto 20 x GI50 concentration incubated for 6 hrs by western blot analysis; type: cell-based
Procedure, shortened: (§2)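 Cells lysed in phosphate lysis buffer with protease inhibitors and protein quantified. Western blots probed phospho and total STAT5, AKT, ERK, S6RP and eIF4E, plus full-length and cleaved PARP and caspase-3, with β-actin as loading control. At least two independent experiments.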

MV4-11 [3] = experiment: Induction of apoptosis in human MV4-11 cells assessed as early apoptotic cells at 5 x GI50 concentration incubated for 24 hrs by annexin V-FITC and propidium iodide staining based flow cytometry (reference value: 2.12 %); type: functional
MV4-11 [4] = experiment: Induction of apoptosis in human MV4-11 cells assessed as early apoptotic cells at 1 x GI50 concentration incubated for 24 hrs by annexin V-FITC and propidium iodide staining based flow cytometry (reference value: 2.12 %); type: functional
[5] = target: Receptor-type tyrosine-protein kinase FLT3 (Homo sapiens) (UniProt P36888); experiment: Inhibition of FLT3-mediated signalling pathway in human MV4-11 cells assessed as inhibition of AKT phosphorylation upto 20 x GI50 concentration incubated for 6 hrs by western blot analysis; type: cell-based; procedure, shortened: as §2
U-937 [6] = experiment: Induction of apoptosis in human U937 cells assessed as necrotic cells at 5 x GI50 concentration incubated for 24 hrs by annexin V-FITC and propidium iodide staining based flow cytometry (reference value: 1.10 %); type: functional
MV4-11 [7] = experiment: Induction of apoptosis in human MV4-11 cells assessed as early apoptotic cells at 20 x GI50 concentration incubated for 24 hrs by annexin V-FITC and propidium iodide staining based flow cytometry (reference value: 2.12 %); type: functional
[8] = Inhibition of FLT3 ITD-W51 mutant (unknown origin) incubated for 120 mins by ADP-glo based luminescence assay; set-up: species or system Homo sapiens
MV4-11 [9] = experiment: Induction of apoptosis in human MV4-11 cells assessed as necrotic cells at 5 x GI50 concentration incubated for 24 hrs by annexin V-FITC and propidium iodide staining based flow cytometry (reference value: 0.75 %); type: functional
MV4-11 [10] = experiment: Induction of apoptosis in human MV4-11 cells assessed as late apoptotic cells at 10 x GI50 concentration incubated for 48 hrs by annexin V-FITC and propidium iodide staining based flow cytometry (reference value: 6.59 %); type: functional
MV4-11 [11] = experiment: Induction of apoptosis in human MV4-11 cells assessed as necrotic cells at 20 x GI50 concentration incubated for 24 hrs by annexin V-FITC and propidium iodide staining based flow cytometry (reference value: 0.75 %); type: functional
NB-4 = experiment: Antiproliferative activity against human NB-4 cells harboring wild type FLT3 assessed as reduction in cell viability after 72 hrs by resazurin assay; type: functional; procedure, shortened: as §1
[12] = target: Receptor-type tyrosine-protein kinase FLT3 (Homo sapiens) (UniProt P36888); experiment: Inhibition of FLT3-mediated signalling pathway in human MV4-11 cells assessed as increase in cleaved PARP expression upto 20 x GI50 concentration incubated for 6 hrs by western blot analysis; type: cell-based; procedure, shortened: as §2
MV4-11 [13] = experiment: Induction of apoptosis in human MV4-11 cells assessed as late apoptotic cells at 1 x GI50 concentration incubated for 48 hrs by annexin V-FITC and propidium iodide staining based flow cytometry (reference value: 6.59 %); type: functional
MV4-11 [14] = experiment: Antiproliferative activity against human MV4-11 cells harboring FLT3-ITD mutant assessed as reduction in cell viability after 72 hrs by resazurin assay; type: functional; procedure, shortened: as §1
MV4-11 [15] = experiment: Induction of apoptosis in human MV4-11 cells assessed as late apoptotic cells at 1 x GI50 concentration incubated for 24 hrs by annexin V-FITC and propidium iodide staining based flow cytometry (reference value: 12.45 %); type: functional
U-937 [16] = experiment: Induction of apoptosis in human U937 cells assessed as late apoptotic cells at 5 x GI50 concentration incubated for 24 hrs by annexin V-FITC and propidium iodide staining based flow cytometry (Rvb =10.30 %); type: functional
[17] = target: Receptor-type tyrosine-protein kinase FLT3 (Homo sapiens) (UniProt P36888); experiment: Inhibition of FLT3-mediated signalling pathway in human U-937 cells assessed as inhibition of eIF4E phosphorylation upto 20 x GI50 concentration incubated for 6 hrs by western blot analysis; type: cell-based; procedure, shortened: as §2
MV4-11 [18] = experiment: Antiproliferative activity against human MV4-11 cells incubated for 72 hrs by resazurin assay; type: functional; procedure, shortened: as §1
U-937 [19] = experiment: Induction of apoptosis in human U937 cells assessed as necrotic cells at 20 x GI50 concentration incubated for 48 hrs by annexin V-FITC staining based flow cytometry (reference value: 1.16 %); type: functional
U-937 [20] = experiment: Induction of apoptosis in human U937 cells assessed as viable cells at 5 x GI50 concentration incubated for 24 hrs by annexin V-FITC and propidium iodide staining based flow cytometry (reference value: 86.80 %); type: functional
U-937 [21] = experiment: Induction of apoptosis in human U937 cells assessed as late apoptotic cells at 20 x GI50 concentration incubated for 48 hrs by annexin V-FITC staining based flow cytometry (reference value: 9.82 %); type: functional
U-937 [22] = experiment: Antiproliferative activity against human U-937 cells harboring wild type/low FLT3 assessed as reduction in cell viability after 72 hrs by resazurin assay; type: functional; procedure, shortened: as §1
U-937 [23] = experiment: Induction of apoptosis in human U937 cells assessed as viable cells at 10 x GI50 concentration incubated for 24 hrs by annexin V-FITC and propidium iodide staining based flow cytometry (reference value: 86.80 %); type: functional
U-937 [24] = experiment: Induction of apoptosis in human U937 cells assessed as necrotic cells at 10 x GI50 concentration incubated for 24 hrs by annexin V-FITC and propidium iodide staining based flow cytometry (reference value: 1.10 %); type: functional
U-937 [25] = experiment: Induction of apoptosis in human U937 cells assessed as early apoptotic cells at 5 x GI50 concentration incubated for 48 hrs by annexin V-FITC staining based flow cytometry (reference value: 2.78%); type: functional
U-937 [26] = experiment: Induction of apoptosis in human U937 cells assessed as late apoptotic cells at 10 x GI50 concentration incubated for 24 hrs by annexin V-FITC and propidium iodide staining based flow cytometry (reference value: 10.30 %); type: functional
MV4-11 [27] = experiment: Induction of apoptosis in human MV4-11 cells assessed as viable cells at 10 x GI50 concentration incubated for 48 hrs by annexin V-FITC and propidium iodide staining based flow cytometry (reference value: 91.87 %); type: functional
MV4-11 [28] = experiment: Induction of apoptosis in human MV4-11 cells assessed as early apoptotic cells at 5 x GI50 concentration incubated for 48 hrs by annexin V-FITC and propidium iodide staining based flow cytometry (Rvb =1.08 %); type: functional

Chain of Receptor-type tyrosine-protein kinase FLT3 (Homo sapiens) (P36888 whole entry): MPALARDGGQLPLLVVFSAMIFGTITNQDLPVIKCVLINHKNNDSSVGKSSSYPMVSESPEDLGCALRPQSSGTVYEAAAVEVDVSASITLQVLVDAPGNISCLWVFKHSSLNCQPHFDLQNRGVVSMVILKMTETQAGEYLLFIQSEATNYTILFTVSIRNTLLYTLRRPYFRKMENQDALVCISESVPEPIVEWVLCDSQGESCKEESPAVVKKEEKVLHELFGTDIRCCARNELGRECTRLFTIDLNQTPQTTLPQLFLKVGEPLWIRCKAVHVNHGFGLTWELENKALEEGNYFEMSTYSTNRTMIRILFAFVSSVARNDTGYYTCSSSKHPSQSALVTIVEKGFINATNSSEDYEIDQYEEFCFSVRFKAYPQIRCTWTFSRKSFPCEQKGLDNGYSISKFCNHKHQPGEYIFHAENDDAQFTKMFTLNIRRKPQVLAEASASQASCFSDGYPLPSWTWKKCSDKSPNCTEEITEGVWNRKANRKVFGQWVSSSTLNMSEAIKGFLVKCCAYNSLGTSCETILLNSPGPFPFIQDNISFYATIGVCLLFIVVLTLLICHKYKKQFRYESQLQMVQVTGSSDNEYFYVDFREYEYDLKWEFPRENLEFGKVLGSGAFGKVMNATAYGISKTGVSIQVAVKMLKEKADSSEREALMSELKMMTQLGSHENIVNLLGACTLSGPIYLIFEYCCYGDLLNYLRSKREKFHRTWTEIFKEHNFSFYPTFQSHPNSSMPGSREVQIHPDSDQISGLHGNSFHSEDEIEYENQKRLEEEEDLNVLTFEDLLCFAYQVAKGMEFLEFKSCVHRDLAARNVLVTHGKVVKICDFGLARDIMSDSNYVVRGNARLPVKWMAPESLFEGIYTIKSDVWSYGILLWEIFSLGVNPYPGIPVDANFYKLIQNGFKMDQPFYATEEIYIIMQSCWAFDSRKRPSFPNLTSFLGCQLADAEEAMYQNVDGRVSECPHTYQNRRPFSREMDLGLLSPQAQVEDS

Question: For CC(=O)N1CCN(c2ccc(Nc3nccc(-c4cn(C)c5ncccc45)n3)cc2)CC1, which GI50 (Jurkat) is on record?
Answer: > 10000 nM

Question: And the Activity (U-937 [1])?
Answer: 87.16%

Question: And the Activity [2]?
Answer: Active

Question: What about the Activity (MV4-11 [3]) of the same molecule?
Answer: 1.91%

Question: What about the Activity (MV4-11 [4]) of the same molecule?
Answer: 2.16%

Question: What about the inhibition [5] of the same molecule?
Answer: Active

Question: What about the Activity (U-937 [6]) of the same molecule?
Answer: 1.7%

Question: What about the Activity (MV4-11 [7]) of the same molecule?
Answer: 3.51%

Question: What about the pKi [8] of the same molecule?
Answer: 7.08

Question: What about the Activity (MV4-11 [9]) of the same molecule?
Answer: 1.86%

Question: What about the Activity (MV4-11 [10]) of the same molecule?
Answer: 23.5%

Question: What about the Activity (MV4-11 [11]) of the same molecule?
Answer: 20.95%

Question: What about the GI50 (NB-4) of the same molecule?
Answer: 1060 nM

Question: And the Activity [12]?
Answer: Active

Question: And the Activity (MV4-11 [13])?
Answer: 6.95%

Question: And the GI50 (MV4-11 [14])?
Answer: 74 nM

Question: What about the Activity (MV4-11 [15]) of the same molecule?
Answer: 14.35%

Question: What about the Activity (U-937 [16]) of the same molecule?
Answer: 9.79%

Question: What about the inhibition [17] of the same molecule?
Answer: Active

Question: And the GI50 (MV4-11 [18])?
Answer: 74 nM

Question: What about the Activity (U-937 [19]) of the same molecule?
Answer: 1.73%

Question: And the Activity (U-937 [20])?
Answer: 86.36%

Question: What about the Activity (U-937 [21]) of the same molecule?
Answer: 14.5%

Question: And the GI50 (U-937 [22])?
Answer: > 10000 nM

Question: What about the Activity (U-937 [23]) of the same molecule?
Answer: 85.8%

Question: What about the Activity (U-937 [24]) of the same molecule?
Answer: 1.4%

Question: And the Activity (U-937 [25])?
Answer: 2.55%

Question: What about the Activity (U-937 [26]) of the same molecule?
Answer: 10.31%

Question: And the Activity (MV4-11 [27])?
Answer: 72.29%

Question: And the Activity (MV4-11 [28])?
Answer: 3.06%
